Consider 14 molecules from ChEMBL document CHEMBL4382268, “Glycyrrhetinic acid derivatives containing aminophosphonate ester species as multidrug resistance reversers that block the NF-κB pathway and cell proliferation” (Bioorg Med Chem Lett, 2018).

Bounds are passed on as bounds.

One assay relates to L02. In words: Antiproliferative activity against human HL-7702 cells after 48 hrs by MTT assay. It counts as functional, cell-based. To be noted: L02, 48 h. A digest of the protocol:
(§1)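 MTT read-out of antiproliferative activity across cancer lines HepG-2, NCI-H460, MGC-803, A549 and MG-63 and normal liver line HL-7702. IC50 given as mean ± S.D. of three separate experiments, each run in triplicate.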

A short description of assay [1]: Inhibition of TNF-alpha induced NF-kappaB activation in human A549 cells after 7 hrs by Bright-Glo luciferase reporter gene assay. It counts as cell-based. The essentials: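 A549 cells transiently cotransfected with an NF-κB-Luc reporter and stimulated with TNF-α. Luciferase read-out of inhibition gives IC50, the mean of at least three independent experiments each with triplicates.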
A general note: A reporter such as luciferase makes a cellular process visible.

The test system of another assay is HepG2. In words: Antiproliferative activity against human HepG2 cells after 48 hrs by MTT assay. Format: functional, cell-based. The following applies: HepG2, 48 h. The essentials: as §1
On the technique in general: Tetrazolium dyes change colour on reduction, which living cells bring about.

The test system of a further assay is NCI-H460. In words: Antiproliferative activity against human NCI-H460 cells after 48 hrs by MTT assay. Format: functional, cell-based. To be noted: NCI-H460, 48 h. The essentials:
as §1

In a further assay the test system is MGC-803. The experiment in a line: Antiproliferative activity against human MGC803 cells after 48 hrs by MTT assay. Format: functional, cell-based. To be noted: MGC-803, 48 h. A digest of the protocol: as §1
A further assay deals with A549. In words: Antiproliferative activity against human A549 cells after 48 hrs by MTT assay. It counts as functional, cell-based. The following applies: A549, 48 h. The essentials: as §1
The next assay deals with MG-63. The experiment in a line: Antiproliferative activity against human MG63 cells after 48 hrs by MTT assay. Format: functional, cell-based. The following applies: MG-63, 48 h. The essentials:
as §1

The mark [2] stands for this setting: Homo sapiens, A549, 7 h, read-out: IC50.

The IC50 is the point on the concentration scale where inhibition reaches its midpoint.

Consider `CCOP(=O)(OCC)C(Nc1ccc(CC(=O)NCCCNC(=O)[C@@]2(C)CC[C@]3(C)CC[C@]4(C)C(=CC(=O)[C@@H]5[C@@]6(C)CC[C@H](OC(C)=O)C(C)(C)[C@@H]6CC[C@]54C)[C@@H]3C2)cc1)c1ccc(Br)cc1` (stereo partly specified), for which the half-maximal inhibitory concentration (IC50) with L02 was greater than 50 µM; in assay [1] (setting [2]) it was 28.4 µM; in the assay with HepG2, 23.6 µM; with NCI-H460, 17.1 µM; in the assay with MGC-803, 29.9 µM; in the assay on A549, 20.5 µM. The half-inhibitory concentration (IC50) in the assay on MG-63 amounted to 21.3 µM.
Take `CCOP(=O)(OCC)C(Nc1ccc(CC(=O)NCCCCNC(=O)[C@@]2(C)CC[C@]3(C)CC[C@]4(C)C(=CC(=O)[C@@H]5[C@@]6(C)CC[C@H](O)C(C)(C)[C@@H]6CC[C@]54C)[C@@H]3C2)cc1)c1cccc(OC)c1` (stereo partly specified): the IC50 in the assay on L02 was greater than 50 µM; in assay [1] (setting [2]), 29.4 µM; with HepG2 it was 46.4 µM; with NCI-H460, 39.2 µM; with MGC-803, greater than 50 µM; in the assay on A549, 48.3 µM. 45.6 µM corresponded to half-maximal inhibition with MG-63 (IC50).
Regarding `CCOP(=O)(OCC)C(Nc1ccc(CC(=O)NCCCCNC(=O)[C@@]2(C)CC[C@]3(C)CC[C@]4(C)C(=CC(=O)[C@@H]5[C@@]6(C)CC[C@H](OC(C)=O)C(C)(C)[C@@H]6CC[C@]54C)[C@@H]3C2)cc1)c1cccc(F)c1` (stereo partly specified), the IC50 in the assay with L02 is greater than 50 µM; in assay [1] (setting [2]) it was 27.4 µM; in the assay on HepG2, 21.3 µM; in the assay with NCI-H460, 28.2 µM; in the assay with MGC-803, 21 µM; with A549 it was 26.4 µM. Also, inhibition in the assay with MG-63 was half-maximal at 22.8 µM (IC50).
For the molecule `CCOP(=O)(OCC)C(Nc1ccc(CC(=O)NCCCNC(=O)[C@@]2(C)CC[C@]3(C)CC[C@]4(C)C(=CC(=O)[C@@H]5[C@@]6(C)CC[C@H](OC(C)=O)C(C)(C)[C@@H]6CC[C@]54C)[C@@H]3C2)cc1)c1cccc(OC)c1` (stereo partly specified), the IC50 in the assay with L02 is greater than 50 µM; in assay [1] (setting [2]), greater than 30 µM; with HepG2, 38.2 µM; in the assay with NCI-H460, 31.7 µM; in the assay with MGC-803, 36.7 µM; in the assay on A549, 39.3 µM. For the same molecule, half-maximal inhibition with MG-63 (IC50) required 39.5 µM.
Consider `CCOP(=O)(OCC)C(Nc1ccc(CC(=O)NCCCNC(=O)[C@@]2(C)CC[C@]3(C)CC[C@]4(C)C(=CC(=O)[C@@H]5[C@@]6(C)CC[C@H](O)C(C)(C)[C@@H]6CC[C@]54C)[C@@H]3C2)cc1)c1ccc(F)cc1` (stereo partly specified), for which the concentration for half-maximal inhibition (IC50) is greater than 50 µM in the assay with L02; 8.89 µM in assay [1] (setting [2]); 29.1 µM in the assay with HepG2; 17.3 µM with NCI-H460; 20.5 µM in the assay with MGC-803; 17.9 µM in the assay with A549. In the assay with MG-63, this molecule showed an IC50 of 16.5 µM.
On to `CCOP(=O)(OCC)C(Nc1ccc(CC(=O)NCCCCNC(=O)[C@@]2(C)CC[C@]3(C)CC[C@]4(C)C(=CC(=O)[C@@H]5[C@@]6(C)CC[C@H](O)C(C)(C)[C@@H]6CC[C@]54C)[C@@H]3C2)cc1)c1cccc(F)c1` (stereo partly specified), for which the IC50 in the assay on L02 is greater than 50 µM; in assay [1] (setting [2]), greater than 30 µM; in the assay with HepG2, greater than 50 µM; with NCI-H460 it was greater than 50 µM; in the assay on MGC-803, greater than 50 µM; in the assay on A549, greater than 50 µM. The 50% inhibitory concentration (IC50) in the assay with MG-63 was greater than 50 µM.
For the molecule `CCOP(=O)(OCC)C(Nc1ccc(CC(=O)NCCCCNC(=O)[C@@]2(C)CC[C@]3(C)CC[C@]4(C)C(=CC(=O)[C@@H]5[C@@]6(C)CC[C@H](O)C(C)(C)[C@@H]6CC[C@]54C)[C@@H]3C2)cc1)c1ccc(F)cc1` (stereo partly specified), the concentration for half-maximal inhibition (IC50) with L02 was greater than 50 µM; in assay [1] (setting [2]) it was 6.09 µM; in the assay with HepG2 it was 20.2 µM; with NCI-H460, 19.4 µM; with MGC-803, 18.3 µM; in the assay on A549, 19.8 µM. For the same molecule, 12.4 µM corresponded to half-maximal inhibition in the assay with MG-63 (IC50).
On to `CCOP(=O)(OCC)C(Nc1ccc(CC(=O)NCCCNC(=O)[C@@]2(C)CC[C@]3(C)CC[C@]4(C)C(=CC(=O)[C@@H]5[C@@]6(C)CC[C@H](O)C(C)(C)[C@@H]6CC[C@]54C)[C@@H]3C2)cc1)c1cccc(Br)c1` (stereo partly specified), for which the half-inhibitory concentration (IC50) in the assay with L02 was greater than 50 µM; in assay [1] (a549), “Not Active”; with HepG2 it was greater than 50 µM; with NCI-H460 it was greater than 50 µM; with MGC-803 it was greater than 50 µM; with A549 it was greater than 50 µM. For the same molecule, the concentration for half-maximal inhibition (IC50) in the assay on MG-63 was greater than 50 µM.
For the molecule `CCOP(=O)(OCC)C(Nc1ccc(CC(=O)NCCCCNC(=O)[C@@]2(C)CC[C@]3(C)CC[C@]4(C)C(=CC(=O)[C@@H]5[C@@]6(C)CC[C@H](OC(C)=O)C(C)(C)[C@@H]6CC[C@]54C)[C@@H]3C2)cc1)c1cccc(OC)c1` (stereo partly specified), the IC50 was greater than 50 µM with L02; 23.4 µM in assay [1] (setting [2]); 35.3 µM with HepG2; 27.4 µM in the assay on NCI-H460; 32.9 µM in the assay with MGC-803; 27.2 µM in the assay on A549. Further, in the assay with MG-63, the concentration for half-maximal inhibition (IC50) was 36.6 µM.
For the molecule `CCOP(=O)(OCC)C(Nc1ccc(CC(=O)NCCCNC(=O)[C@@]2(C)CC[C@]3(C)CC[C@]4(C)C(=CC(=O)[C@@H]5[C@@]6(C)CC[C@H](O)C(C)(C)[C@@H]6CC[C@]54C)[C@@H]3C2)cc1)c1ccc(OC)cc1` (stereo partly specified), the concentration for half-maximal inhibition (IC50) is greater than 50 µM with L02; 17.1 µM in assay [1] (setting [2]); 36.8 µM in the assay on HepG2; 29.4 µM in the assay on NCI-H460; 25.7 µM in the assay on MGC-803; 23.1 µM in the assay on A549. The molecule also gave a half-maximal inhibitory concentration (IC50) with MG-63 of 23.6 µM.
With `CCOP(=O)(OCC)C(Nc1ccc(CC(=O)NCCCNC(=O)[C@@]2(C)CC[C@]3(C)CC[C@]4(C)C(=CC(=O)[C@@H]5[C@@]6(C)CC[C@H](OC(C)=O)C(C)(C)[C@@H]6CC[C@]54C)[C@@H]3C2)cc1)c1cccc(Br)c1` (stereo partly specified), the half-maximal inhibitory concentration (IC50) in the assay on L02 is greater than 50 µM; in assay [1] (setting [2]) it was greater than 30 µM; with HepG2, greater than 50 µM; in the assay on NCI-H460 it was greater than 50 µM; in the assay on MGC-803 it was greater than 50 µM; in the assay on A549, greater than 50 µM. Moreover, the IC50 in the assay on MG-63 was greater than 50 µM.
In the case of `CCOP(=O)(OCC)C(Nc1ccc(CC(=O)NCCCCNC(=O)[C@@]2(C)CC[C@]3(C)CC[C@]4(C)C(=CC(=O)[C@@H]5[C@@]6(C)CC[C@H](OC(C)=O)C(C)(C)[C@@H]6CC[C@]54C)[C@@H]3C2)cc1)c1ccccc1` (stereo partly specified), the half-maximal inhibitory concentration (IC50) in the assay on L02 is greater than 50 µM; in assay [1] (setting [2]), 13.2 µM; with HepG2, 26.3 µM; in the assay on NCI-H460, 13.2 µM; in the assay on MGC-803, 15.2 µM; with A549, 23.1 µM. In addition, the IC50 in the assay with MG-63 worked out at 20.2 µM.
On to `CCOP(=O)(OCC)C(Nc1ccc(CC(=O)NCCCNC(=O)[C@@]2(C)CC[C@]3(C)CC[C@]4(C)C(=CC(=O)[C@@H]5[C@@]6(C)CC[C@H](O)C(C)(C)[C@@H]6CC[C@]54C)[C@@H]3C2)cc1)c1cccc(F)c1` (stereo partly specified), for which the half-inhibitory concentration (IC50) in the assay with L02 is greater than 50 µM; in assay [1] (a549), “Not Active”; with HepG2, greater than 50 µM; in the assay on NCI-H460, greater than 50 µM; with MGC-803 it was greater than 50 µM; in the assay on A549, greater than 50 µM. In the assay with MG-63, the IC50 was greater than 50 µM.
For the molecule `CC[C@@]1(O)C(=O)OCc2c1cc1n(c2=O)Cc2cc3cc(O)ccc3nc2-1` [HYDROXYCAMPTOTHECIN], the 50% inhibitory concentration (IC50) was determined as 10.2 µM in the assay on L02; 10.1 µM with NCI-H460; 9.71 µM in the assay on MGC-803; 9.13 µM in the assay on A549; 10.7 µM in the assay with MG-63.
